Series [1] is described as follows: folding enthalpy; higher = less favourable; fluorescence melt of hairpins on a sequencing array, two-state fit. The settings on record: sodium 0.088 M. The method in brief:
(§1)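 Two-state fits, bootstrapped, provided melting temperature and folding enthalpy from Cy3 fluorescence normalised to pre-quench Cy3 and to control constructs. Library hairpins with annealed Cy3 and quencher oligos were imaged on a sequenced MiSeq flow cell in 50 mM Na-HEPES pH 8.0, 25 mM NaCl, at 2.5 °C intervals up to 60 °C. Four replicates were combined with inverse-variance weighting. A 9.35 °C upward shift was applied to fitted temperatures to match UV melts.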

Series [2] is described as follows: melting temperature; fluorescence melt of hairpins on a sequencing array, two-state fit, raised by 9.35 °C to match UV melts. The note with it: sodium 0.088 M. In short, it runs like this: as §1

Consider GCCGGTGGAAACACCGAC (.(((((....))))).), for which the folding enthalpy in series [1] is -12.4 kcal/mol. Also, the Tm in series [2] was determined as 55.3 °C.
As to GCCGTCCGAAAGGAGGC (((.(((....)))))), the folding enthalpy in series [1] was -27.4 kcal/mol. Further, in series [2], the Tm was 58.4 °C.
Taken in the same sequence, the figures for GCCGTCGAAAGACCGGC ((((((....))).))) were -36.8 kcal/mol and 60.5 °C.
Taken in the same sequence, the figures for GCCGTCGAAAGACCGGGC ((((((....)))..))) were -22.1 kcal/mol and 50.3 °C.
Consider GCCGTCGAAAGACTGGGC ((((((....)))..))), for which, in series [1], the folding enthalpy was -26.4 kcal/mol. Also, the Tm in series [2] came to 53.7 °C.
On to GCCGTCGGAAACGATGGC (((.(((....))).))), for which the folding enthalpy in series [1] is -41.1 kcal/mol. For the same sequence, the Tm in series [2] amounted to 65.5 °C.
With GCCGTCTCGAAAGAGGGC (((..(((....)))))), the folding enthalpy in series [1] is -24.9 kcal/mol. In series [2], the Tm was determined as 50.6 °C.
Take GCCGTGCCGAAAGGCGGC (((..(((....)))))): in series [1], the folding enthalpy is -13.9 kcal/mol. The Tm in series [2] turned out to be 66.8 °C.
With GCCGTGCGAAAGCATCGC ((..(((....)))..)), the folding enthalpy in series [1] is -11.1 kcal/mol. Also, the Tm in series [2] came to 50.2 °C.
Taken in the same sequence, the figures for GCCGTGCGAAAGCCAGGC (((..((....))..))) were -23.9 kcal/mol and 62.8 °C.
Regarding GCCGTGCGAAAGCTCCGC ((.(.((....)).).)), the folding enthalpy in series [1] is -11.2 kcal/mol. For the same sequence, the Tm in series [2] worked out at 40.4 °C.
Taken in the same sequence, the figures for GCCGTGGGAAACCACGAC (.(((((....))))).) were -14.8 kcal/mol and 52 °C.
Taken in the same sequence, the figures for GCCGTTCCGAAAGGAGGC (((..(((....)))))) were -24.4 kcal/mol and 50.7 °C.
Take GCCGTTGGAAACAGCGGC ((((.((....)).)))): the folding enthalpy in series [1] was -39.8 kcal/mol. The Tm in series [2] is 60.3 °C.
With GCCGTTGGAAACGATGGC (((.(.(....).).))), the folding enthalpy in series [1] is -23.1 kcal/mol. Further, in series [2], the Tm was 42.9 °C.
Take GCCTAAGGAAACTTGGGC (((.(((....))).))): the folding enthalpy in series [1] is -37 kcal/mol. In addition, the Tm in series [2] amounted to 48.9 °C.
As for GCCTAATCGAAAGATGGC (((..(((....)))))), the folding enthalpy in series [1] is -27.4 kcal/mol. For the same sequence, the Tm in series [2] was found to be 44.1 °C.
Taken in the same sequence, the figures for GCCTACGAAAGTACGGC ((((((....))).))) were -28.8 kcal/mol and 51.5 °C.
Consider GCCTACGGAAACGTAAGC ((.((((....)))).)), for which, in series [1], the folding enthalpy is -19.8 kcal/mol. Besides, in series [2], the Tm was determined as 36.1 °C.
Taken in the same sequence, the figures for GCCTAGCGAAAGCTAAGC ((.((((....)))).)) were -17.1 kcal/mol and 48.9 °C.
GCCTAGCGAAAGCTCTGC ((..(((....)))..)): the folding enthalpy in series [1] is -11.7 kcal/mol. The Tm in series [2] was determined as 34.3 °C.
For GCCTAGCGAAAGCTGGC (((.(((....)))))), the folding enthalpy in series [1] was -29.2 kcal/mol. The Tm in series [2] worked out at 64.8 °C.
Taken in the same sequence, the figures for GCCTAGCGAAAGCTTTGC ((..(((....)))..)) were -12 kcal/mol and 33.4 °C.
Consider GCCTAGGCGAAAGCCGGC (((..(((....)))))), for which the folding enthalpy in series [1] was -13.3 kcal/mol. Further, the Tm in series [2] worked out at 65.8 °C.
Regarding GCCTAGGGAAACCCAGGC ((((.((....)).)))), the folding enthalpy in series [1] is -31.6 kcal/mol. For the same sequence, the Tm in series [2] was 50.6 °C.
Taken in the same sequence, the figures for GCCTAGGGAAACTTAGGC (((((.(....).))))) were -31.6 kcal/mol and 47.5 °C.
Taken in the same sequence, the figures for GCCTATGGAAACATAAGC ((.((((....)))).)) were -15.6 kcal/mol and 27.6 °C.
Take GCCTCATCGAAAGATGGC (((..(((....)))))): the folding enthalpy in series [1] is -10.1 kcal/mol. Further, the Tm in series [2] was 43.8 °C.
Taken in the same sequence, the figures for GCCTCCCGAAAGGGTGGC (((.(((....))).))) were -36.1 kcal/mol and 67.9 °C.
Consider GCCTCCGAAAGGACCGGC ((((((....)))..))), for which the folding enthalpy in series [1] was -25 kcal/mol. In series [2], the Tm stood at 43.1 °C.
Taken in the same sequence, the figures for GCCTCCGGAAACGGGGGC (((.(((....))).))) were -31 kcal/mol and 67.1 °C.
Regarding GCCTCCTCGAAAGAGGGC (((..(((....)))))), the folding enthalpy in series [1] was -9.35 kcal/mol. The Tm in series [2] came to 43.9 °C.
Taken in the same sequence, the figures for GCCTCGCGAAAGCAAGGC ((((.((....)).)))) were -30 kcal/mol and 65.1 °C.
Consider GCCTCGCGAAAGCCAAGC ((.(.((....)).).)), for which the folding enthalpy in series [1] was -6.14 kcal/mol. The Tm in series [2] was determined as 28.4 °C.
Turning to GCCTCGCGAAAGCGAAGC ((.((((....)))).)), the folding enthalpy in series [1] was -18.7 kcal/mol. For the same sequence, in series [2], the Tm was determined as 56.5 °C.
Consider GCCTCGCGAAAGCTAGGC ((((.((....)).)))), for which the folding enthalpy in series [1] is -33 kcal/mol. The Tm in series [2] came out at 65.2 °C.
Taken in the same sequence, the figures for GCCTCGCGAAAGCTCGGC (((..((....))..))) were -26.6 kcal/mol and 46.4 °C.
Take GCCTCGCGAAAGCTGGGC (((..((....))..))): the folding enthalpy in series [1] was -22.2 kcal/mol. Further, in series [2], the Tm turned out to be 55.4 °C.
Turning to GCCTCGGCGAAAGCCGGC (((..(((....)))))), the folding enthalpy in series [1] was -4.13 kcal/mol. For the same sequence, the Tm in series [2] turned out to be 54.4 °C.
Consider GCCTCGGGAAACCAAGGC ((((.((....)).)))), for which, in series [1], the folding enthalpy is -34.9 kcal/mol. Besides, in series [2], the Tm turned out to be 47.6 °C.
Taken in the same sequence, the figures for GCCTCGGGAAACCGAAGC ((.((((....)))).)) were -23.9 kcal/mol and 44.6 °C.
Taken in the same sequence, the figures for GCCTGAACGAAAGTTGGC (((..(((....)))))) were -23.2 kcal/mol and 45.5 °C.
For the sequence GCCTGAGGAAACTCGGGC (((.(((....))).))), the folding enthalpy in series [1] was -40.8 kcal/mol. For the same sequence, the Tm in series [2] was determined as 57.4 °C.
As for GCCTGCGAAAGCACCGGC ((((((....)))..))), the folding enthalpy in series [1] was -18.5 kcal/mol. Also, the Tm in series [2] was determined as 46.6 °C.
As to GCCTGCGAAAGCACGGC ((((((....))).))), the folding enthalpy in series [1] is -29.7 kcal/mol. The Tm in series [2] is 63.2 °C.
Taken in the same sequence, the figures for GCCTGCGAAAGCATCGGC ((((((....)))..))) were -19.1 kcal/mol and 47.2 °C.
Taken in the same sequence, the figures for GCCTGGCGAAAGCAGGGC (((..((....))..))) were -26.7 kcal/mol and 65.6 °C.
Taken in the same sequence, the figures for GCCTGGCGAAAGCCCGGC (((.(((....))).))) were -35.3 kcal/mol and 59.4 °C.
On to GCCTGGCGAAAGCCCTGC ((..(((....)))..)), for which the folding enthalpy in series [1] was -12.2 kcal/mol. Moreover, in series [2], the Tm amounted to 32.6 °C.
Consider GCCTGGCGAAAGCCGCGC ((..(((....)))..)), for which, in series [1], the folding enthalpy was -16.8 kcal/mol. In series [2], the Tm was found to be 52.3 °C.
Taken in the same sequence, the figures for GCCTGGCGAAAGCCTAGC ((..(((....)))..)) were -12.8 kcal/mol and 41 °C.
Taken in the same sequence, the figures for GCCTGGCGAAAGCGCGGC (((..((....))..))) were -19 kcal/mol and 57.1 °C.
Taken in the same sequence, the figures for GCCTGGCGAAAGCTTGGC (((..((....))..))) were -26.5 kcal/mol and 59.4 °C.
For GCCTGGGGAAACCTGGGC (((..((....))..))), the folding enthalpy in series [1] was -32.3 kcal/mol. Further, in series [2], the Tm amounted to 50.3 °C.

The record behind these values is the array DNA melting data of Ke et al. (doi:10.1101/2024.01.08.574731).
